Values after ≈ are worked out from the molar mass of the structure shown.
Assays:
Aspergillus niger [1] = experiment: Antifungal activity against Aspergillus niger ATCC 6275 after 72 hrs by serial sub-cultivation method; format: functional; conditions: ATCC 6275, 72 h
Outline: (§1)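 MFC was found by serial sub-cultivation of 2 µl into plates holding 100 µl broth per well, then incubation 72 h at 28 °C. MFC is the lowest concentration with no visible growth, taken as 99.5% killing of the original inoculum. Spore inocula came from malt agar cultures washed with 0.85% saline and 0.1% Tween 80.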

Aspergillus versicolor [2] = experiment: Antifungal activity against Aspergillus versicolor ATCC 11730 after 72 hrs by serial dilution method; format: functional; conditions: ATCC 11730, 72 h
Outline: (§2)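 Fungi were kept on malt agar at 4 °C and sub-cultured monthly. Spores were washed off the agar with sterile 0.85% saline containing 0.1% Tween 80 (v/v). Modified microdilution in 96-well plates. MIC is the lowest concentration with no visible growth under the binocular microscope. Inoculum checked on malt agar for contamination and validity.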

Aspergillus versicolor [3] = experiment: Antifungal activity against Aspergillus versicolor ATCC 11730 after 72 hrs by serial sub-cultivation method; format: functional; conditions: ATCC 11730, 72 h; outline: as §1
Aspergillus flavus [4] = experiment: Antifungal activity against Aspergillus flavus ATCC 9643 after 72 hrs by serial dilution method; format: functional; conditions: ATCC 9643, 72 h; outline: as §2
Aspergillus flavus [5] = experiment: Antifungal activity against Aspergillus flavus ATCC 9643 after 72 hrs by serial sub-cultivation method; format: functional; conditions: ATCC 9643, 72 h; outline: as §1
Fulvia fulva [6] = experiment: Antifungal activity against Fulvia fulva TK 5318 after 72 hrs by serial dilution method; format: functional; conditions: TK 5318, 72 h; outline: as §2
Fulvia fulva [7] = experiment: Antifungal activity against Fulvia fulva TK 5318 after 72 hrs by serial sub-cultivation method; format: functional; conditions: TK 5318, 72 h; outline: as §1
Bacillus cereus [8] = experiment: Antibacterial activity against Bacillus cereus clinical isolate after 24 hrs; format: functional
Outline: (§3)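 Broth microdilution MIC in 96-well plates. Compounds in LB broth with bacterial inoculum of 1.0 × 10^4 cfu per well, from suspensions adjusted with sterile saline to 1.0 × 10⁵ CFU/ml. Incubated 24 h at […] as printed. MIC taken as the lowest concentration with no visible growth under the binocular microscope. OD at 655 nm also read against blank. Streptomycin and ampicillin as positive controls. Duplicate, repeated three times.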

Bacillus cereus [9] = experiment: Antibacterial activity against Bacillus cereus clinical isolate after 72 hrs by serial sub-cultivation method; format: functional
Outline: (§4)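 MBC was found by serial sub-cultivation of 2 µl from the MIC wells into plates holding 100 µl broth per well, then incubation for 72 h. MBC is the lowest concentration with no visible growth, i.e. 99.5% killing of the original inoculum. Bacterial inoculum was 1.0 × 10^4 cfu per well in LB broth. Duplicate, repeated three times.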

Micrococcus flavus [10] = experiment: Antibacterial activity against Micrococcus flavus ATCC 10240 after 24 hrs; format: functional; conditions: ATCC 10240, 24 h; outline: as §3
Micrococcus flavus [11] = experiment: Antibacterial activity against Micrococcus flavus ATCC 10240 after 72 hrs by serial sub-cultivation method; format: functional; conditions: ATCC 10240, 72 h; outline: as §4
Staphylococcus aureus [12] = experiment: Antibacterial activity against Staphylococcus aureus ATCC 6538 after 24 hrs; format: functional; conditions: ATCC 6538, 24 h; outline: as §3
Staphylococcus aureus [13] = experiment: Antibacterial activity against Staphylococcus aureus ATCC 6538 after 72 hrs by serial sub-cultivation method; format: functional; conditions: ATCC 6538, 72 h; outline: as §4
Escherichia coli [14] = experiment: Antibacterial activity against Escherichia coli ATCC 35210 after 24 hrs; format: functional; conditions: ATCC 35210, 24 h; outline: as §3
Escherichia coli [15] = experiment: Antibacterial activity against Escherichia coli ATCC 35210 after 72 hrs by serial sub-cultivation method; format: functional; conditions: ATCC 35210, 72 h; outline: as §4
Pseudomonas aeruginosa [16] = experiment: Antibacterial activity against Pseudomonas aeruginosa ATCC 27853 after 24 hrs; format: functional; conditions: ATCC 27853, 24 h; outline: as §3
Pseudomonas aeruginosa [17] = experiment: Antibacterial activity against Pseudomonas aeruginosa ATCC 27853 after 72 hrs by serial sub-cultivation method; format: functional; conditions: ATCC 27853, 72 h; outline: as §4
Proteus mirabilis [18] = experiment: Antibacterial activity against Proteus mirabilis after 24 hrs; format: functional; outline: as §3
Proteus mirabilis [19] = experiment: Antibacterial activity against Proteus mirabilis after 72 hrs by serial sub-cultivation method; format: functional; outline: as §4
Salmonella typhimurium [20] = experiment: Antibacterial activity against Salmonella Typhimurium ATCC 13311 after 24 hrs; format: functional, Salmonella enterica subsp. enterica serovar Typhimurium; conditions: Salmonella enterica, ATCC 13311, 24 h; outline: as §3
Salmonella typhimurium [21] = experiment: Antibacterial activity against Salmonella Typhimurium ATCC 13311 after 72 hrs by serial sub-cultivation method; format: functional, Salmonella enterica subsp. enterica serovar Typhimurium; conditions: Salmonella enterica, ATCC 13311, 72 h; outline: as §4
Listeria monocytogenes [22] = experiment: Antibacterial activity against Listeria monocytogenes NCTC 7973 after 24 hrs; format: functional; conditions: NCTC 7973, 24 h; outline: as §3
Listeria monocytogenes [23] = experiment: Antibacterial activity against Listeria monocytogenes NCTC 7973 after 72 hrs by serial sub-cultivation method; format: functional; conditions: NCTC 7973, 72 h; outline: as §4
Talaromyces funiculosus [24] = experiment: Antifungal activity against Penicillium funiculosum ATCC 36839 after 72 hrs by serial dilution method; format: functional; conditions: ATCC 36839, 72 h; outline: as §2
Talaromyces funiculosus [25] = experiment: Antifungal activity against Penicillium funiculosum ATCC 36839 after 72 hrs by serial sub-cultivation method; format: functional; conditions: ATCC 36839, 72 h; outline: as §1
Penicillium ochrochloron [26] = experiment: Antifungal activity against Penicillium ochrochloron ATCC 9112 after 72 hrs by serial dilution method; format: functional; conditions: ATCC 9112, 72 h; outline: as §2
Penicillium ochrochloron [27] = experiment: Antifungal activity against Penicillium ochrochloron ATCC 9112 after 72 hrs by serial sub-cultivation method; format: functional; conditions: ATCC 9112, 72 h; outline: as §1
Trichoderma viride [28] = experiment: Antifungal activity against Trichoderma viride IAM 5061 after 72 hrs by serial dilution method; format: functional; conditions: IAM 5061, 72 h; outline: as §2
Trichoderma viride [29] = experiment: Antifungal activity against Trichoderma viride IAM 5061 after 72 hrs by serial sub-cultivation method; format: functional; conditions: IAM 5061, 72 h; outline: as §1
Aspergillus niger [30] = experiment: Antifungal activity against Aspergillus niger ATCC 6275 after 72 hrs by serial dilution method; format: functional; conditions: ATCC 6275, 72 h; outline: as §2
Aspergillus fumigatus [31] = experiment: Antifungal activity against Aspergillus fumigatus plant isolate after 72 hrs by serial dilution method
Aspergillus fumigatus [32] = experiment: Antifungal activity against Aspergillus fumigatus plant isolate after 72 hrs by serial sub-cultivation method

| MIC (Aspergillus versicolor [2]) | MIC (Aspergillus flavus [4]) | MIC (Fulvia fulva [6]) | MIC (Bacillus cereus [8]) | MIC (Micrococcus flavus [10]) | MIC (Staphylococcus aureus [12]) | MIC (Escherichia coli [14]) | MIC (Pseudomonas aeruginosa [16]) | MIC (Proteus mirabilis [18]) | MIC (Salmonella typhimurium [20]) | Compound | MFC (Aspergillus niger [1]) | MFC (Aspergillus versicolor [3]) | MFC (Aspergillus flavus [5]) | MFC (Fulvia fulva [7]) | MBC (Bacillus cereus [9]) | MBC (Micrococcus flavus [11]) | MBC (Staphylococcus aureus [13]) | MBC (Escherichia coli [15]) | MBC (Pseudomonas aeruginosa [17]) | MBC (Proteus mirabilis [19]) | further results |
| --- | --- | --- | --- | --- | --- | --- | --- | --- | --- | --- | --- | --- | --- | --- | --- | --- | --- | --- | --- | --- | --- |
| 16.4 µM (≈ 7.67 µg/mL) | 16.4 µM (≈ 7.67 µg/mL) | 11 µM (≈ 5.14 µg/mL) | 11 µM (≈ 5.14 µg/mL) | 11 µM (≈ 5.14 µg/mL) | 21.9 µM (≈ 10.2 µg/mL) | 11 µM (≈ 5.14 µg/mL) | 16.4 µM (≈ 7.67 µg/mL) | 43.8 µM (≈ 20.5 µg/mL) | 21.9 µM (≈ 10.2 µg/mL) | COc1cc(/C=C2\S/C(=N\c3nc(C45CC6CC(CC(C6)C4)C5)cs3)NC2=O)ccc1O | 21.9 µM (≈ 10.2 µg/mL) | 21.9 µM (≈ 10.2 µg/mL) | 21.9 µM (≈ 10.2 µg/mL) | 21.9 µM (≈ 10.2 µg/mL) | 21.9 µM (≈ 10.2 µg/mL) | 21.9 µM (≈ 10.2 µg/mL) | 43.8 µM (≈ 20.5 µg/mL) | 16.4 µM (≈ 7.67 µg/mL) | 43.8 µM (≈ 20.5 µg/mL) | 65.7 µM (≈ 30.7 µg/mL) | MBC (Salmonella typhimurium [21]): 43.8 µM (≈ 20.5 µg/mL); MIC (Listeria monocytogenes [22]): 11 µM (≈ 5.14 µg/mL); MBC (Listeria monocytogenes [23]): 21.9 µM (≈ 10.2 µg/mL); MIC (Talaromyces funiculosus [24]): 16.4 µM (≈ 7.67 µg/mL); MFC (Talaromyces funiculosus [25]): 21.9 µM (≈ 10.2 µg/mL); MIC (Penicillium ochrochloron [26]): 16.4 µM (≈ 7.67 µg/mL); MFC (Penicillium ochrochloron [27]): 21.9 µM (≈ 10.2 µg/mL); MIC (Trichoderma viride [28]): 11 µM (≈ 5.14 µg/mL); MFC (Trichoderma viride [29]): 21.9 µM (≈ 10.2 µg/mL); MIC (Aspergillus niger [30]): 16.4 µM (≈ 7.67 µg/mL); MIC (Aspergillus fumigatus [31]): 16.4 µM (≈ 7.67 µg/mL); MFC (Aspergillus fumigatus [32]): 21.9 µM (≈ 10.2 µg/mL) |
| 17.2 µM (≈ 7.53 µg/mL) | 11.5 µM (≈ 5.03 µg/mL) | 11.5 µM (≈ 5.03 µg/mL) | 17.2 µM (≈ 7.53 µg/mL) | 22.9 µM (≈ 10 µg/mL) | 17.2 µM (≈ 7.53 µg/mL) | 22.9 µM (≈ 10 µg/mL) | 22.9 µM (≈ 10 µg/mL) | 45.8 µM (≈ 20 µg/mL) | 11.5 µM (≈ 5.03 µg/mL) | O=C1N/C(=N/c2nc(C34CC5CC(CC(C5)C3)C4)cs2)S/C1=C\c1ccc(O)cc1 | 22.9 µM (≈ 10 µg/mL) | 22.9 µM (≈ 10 µg/mL) | 22.9 µM (≈ 10 µg/mL) | 22.9 µM (≈ 10 µg/mL) | 22.9 µM (≈ 10 µg/mL) | 45.8 µM (≈ 20 µg/mL) | 45.8 µM (≈ 20 µg/mL) | 45.8 µM (≈ 20 µg/mL) | 45.8 µM (≈ 20 µg/mL) | 68.7 µM (≈ 30.1 µg/mL) | MBC (Salmonella typhimurium [21]): 17.2 µM (≈ 7.53 µg/mL); MIC (Listeria monocytogenes [22]): 22.9 µM (≈ 10 µg/mL); MBC (Listeria monocytogenes [23]): 45.8 µM (≈ 20 µg/mL); MIC (Talaromyces funiculosus [24]): 17.2 µM (≈ 7.53 µg/mL); MFC (Talaromyces funiculosus [25]): 22.9 µM (≈ 10 µg/mL); MIC (Penicillium ochrochloron [26]): 17.2 µM (≈ 7.53 µg/mL); MFC (Penicillium ochrochloron [27]): 22.9 µM (≈ 10 µg/mL); MIC (Trichoderma viride [28]): 11.5 µM (≈ 5.03 µg/mL); MFC (Trichoderma viride [29]): 22.9 µM (≈ 10 µg/mL); MIC (Aspergillus niger [30]): 11.5 µM (≈ 5.03 µg/mL); MIC (Aspergillus fumigatus [31]): 11.5 µM (≈ 5.03 µg/mL); MFC (Aspergillus fumigatus [32]): 22.9 µM (≈ 10 µg/mL) |
| 10.8 µM (≈ 5.04 µg/mL) | 16.1 µM (≈ 7.51 µg/mL) | 5.4 µM (≈ 2.52 µg/mL) | 10.8 µM (≈ 5.04 µg/mL) | 21.5 µM (≈ 10 µg/mL) | 16.1 µM (≈ 7.51 µg/mL) | 21.5 µM (≈ 10 µg/mL) | 21.5 µM (≈ 10 µg/mL) | 43 µM (≈ 20.1 µg/mL) | 21.5 µM (≈ 10 µg/mL) | O=C1N/C(=N/c2nc(C34CC5CC(CC(C5)C3)C4)cs2)S/C1=C\c1ccccc1[N+](=O)[O-] | 21.5 µM (≈ 10 µg/mL) | 16.1 µM (≈ 7.51 µg/mL) | 21.5 µM (≈ 10 µg/mL) | 10.8 µM (≈ 5.04 µg/mL) | 21.5 µM (≈ 10 µg/mL) | 43 µM (≈ 20.1 µg/mL) | 21.5 µM (≈ 10 µg/mL) | 43 µM (≈ 20.1 µg/mL) | 43 µM (≈ 20.1 µg/mL) | 64.5 µM (≈ 30.1 µg/mL) | MBC (Salmonella typhimurium [21]): 43 µM (≈ 20.1 µg/mL); MIC (Listeria monocytogenes [22]): 21.5 µM (≈ 10 µg/mL); MBC (Listeria monocytogenes [23]): 43 µM (≈ 20.1 µg/mL); MIC (Talaromyces funiculosus [24]): 10.8 µM (≈ 5.04 µg/mL); MFC (Talaromyces funiculosus [25]): 21.5 µM (≈ 10 µg/mL); MIC (Penicillium ochrochloron [26]): 10.8 µM (≈ 5.04 µg/mL); MFC (Penicillium ochrochloron [27]): 21.5 µM (≈ 10 µg/mL); MIC (Trichoderma viride [28]): 10.8 µM (≈ 5.04 µg/mL); MFC (Trichoderma viride [29]): 21.5 µM (≈ 10 µg/mL); MIC (Aspergillus niger [30]): 16.1 µM (≈ 7.51 µg/mL); MIC (Aspergillus fumigatus [31]): 10.8 µM (≈ 5.04 µg/mL); MFC (Aspergillus fumigatus [32]): 21.5 µM (≈ 10 µg/mL) |
